For 9 compounds, Ki and Ratio Ki results are on record in ChEMBL document CHEMBL4613327, “Sulfonamide Inhibitors of Human Carbonic Anhydrases Designed through a Three-Tails Approach: Improving Ligand/Isoform Matching and Selectivity of Action” (J Med Chem, 2020).

A value given as a limit tells only on which side of the number the result lay.

One experiment addresses Carbonic anhydrase 12 (Homo sapiens, UniProt O43570). Briefly: Inhibition of human CA12 preincubated for 15 mins by stopped-flow CO2 hydration kinetic assay based Cheng-Prusoff equation analysis.
A further experiment has as its target Carbonic anhydrase 2 (Homo sapiens, UniProt P00918). Briefly: Inhibition of human CA2 preincubated for 15 mins by stopped-flow CO2 hydration kinetic assay based Cheng-Prusoff equation analysis.
The species entered for experiment [1] is Homo sapiens. Kind of experiment: Selectivity index, ratio of Ki for inhibition of human CA4 to Ki for inhibition of human CA12. Summed up:
(§1)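 Ratio of Ki values. Each Ki came from stopped-flow CA-catalysed CO2 hydration with recombinant in-house hCA isoforms, phenol red 0.2 mM read at 557 nm, 20 mM Hepes pH 7.5, 20 mM Na2SO4, and CO2 1.7–17 mM. Inhibitor and enzyme were preincubated 15 min at room temperature. Initial rates, less the uncatalysed rate, were fit by nonlinear least squares with Cheng–Prusoff. Mean of ≥3 determinations.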

For experiment [2], the species on record is Homo sapiens. Briefly: Selectivity index, ratio of Ki for inhibition of human CA2 to Ki for inhibition of human CA4. In a few lines: as §1
The species named for experiment [3] is Homo sapiens. Briefly: Selectivity index, ratio of Ki for inhibition of human CA1 to Ki for inhibition of human CA2. Summed up:
as §1

Experiment [4] is filed under the species Homo sapiens. Kind of experiment: Selectivity index, ratio of Ki for inhibition of human CA1 to Ki for inhibition of human CA12. In a few lines: as §1
The species named for experiment [5] is Homo sapiens. Kind of experiment: Selectivity index, ratio of Ki for inhibition of human CA1 to Ki for inhibition of human CA4. In a few lines: as §1
For the next experiment, the target named is Carbonic anhydrase 1 (Homo sapiens, UniProt P00915). Briefly: Inhibition of human CA1 preincubated for 15 mins by stopped-flow CO2 hydration kinetic assay based Cheng-Prusoff equation analysis.
The next experiment has as its target Carbonic anhydrase 4 (Homo sapiens, UniProt P22748). Kind of experiment: Inhibition of human CA4 preincubated for 15 mins by stopped-flow CO2 hydration kinetic assay based Cheng-Prusoff equation analysis.
For experiment [6], the species on record is Homo sapiens. Briefly: Selectivity index, ratio of Ki for inhibition of human CA2 to Ki for inhibition of human CA12. Summed up: as §1

Sequence of Carbonic anhydrase 4 (P22748 whole entry): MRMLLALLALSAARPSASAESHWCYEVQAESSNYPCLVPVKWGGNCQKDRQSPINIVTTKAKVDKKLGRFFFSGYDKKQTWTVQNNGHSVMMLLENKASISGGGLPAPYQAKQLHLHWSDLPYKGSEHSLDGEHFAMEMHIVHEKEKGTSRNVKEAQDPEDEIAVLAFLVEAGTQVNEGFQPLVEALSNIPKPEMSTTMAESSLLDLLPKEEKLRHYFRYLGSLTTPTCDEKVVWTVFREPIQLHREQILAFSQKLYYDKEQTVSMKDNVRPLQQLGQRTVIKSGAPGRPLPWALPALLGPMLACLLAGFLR
Sequence of Carbonic anhydrase 12 (O43570 whole entry): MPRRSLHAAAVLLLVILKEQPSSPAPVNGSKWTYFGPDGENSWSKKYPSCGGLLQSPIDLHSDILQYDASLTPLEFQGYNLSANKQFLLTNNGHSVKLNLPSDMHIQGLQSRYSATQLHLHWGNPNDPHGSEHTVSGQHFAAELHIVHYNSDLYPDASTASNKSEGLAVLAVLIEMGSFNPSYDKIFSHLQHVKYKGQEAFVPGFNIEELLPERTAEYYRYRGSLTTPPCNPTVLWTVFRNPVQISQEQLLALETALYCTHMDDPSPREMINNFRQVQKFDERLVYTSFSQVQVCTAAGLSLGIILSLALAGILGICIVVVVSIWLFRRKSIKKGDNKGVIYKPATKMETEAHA
Sequence of Carbonic anhydrase 1 (P00915 whole entry): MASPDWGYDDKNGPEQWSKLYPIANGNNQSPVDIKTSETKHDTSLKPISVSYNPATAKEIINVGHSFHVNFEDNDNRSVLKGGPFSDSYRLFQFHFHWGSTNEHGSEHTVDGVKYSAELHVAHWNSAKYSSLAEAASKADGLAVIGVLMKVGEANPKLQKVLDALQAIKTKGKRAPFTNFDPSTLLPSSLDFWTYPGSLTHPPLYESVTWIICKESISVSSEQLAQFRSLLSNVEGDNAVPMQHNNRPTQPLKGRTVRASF

Take `NS(=O)(=O)c1ccc(CCN(Cc2ccccc2)C(=O)CN(Cc2ccccc2)Cc2ccccc2)cc1`: the inhibition constant (Ki) (as a rule, the equilibrium dissociation constant of an inhibitor or competing ligand from its target) was 98.8 nM on Carbonic anhydrase 12, 412 nM at Carbonic anhydrase 2, 866 nM on Carbonic anhydrase 1 and above 10000 nM at Carbonic anhydrase 4. Further, the Ratio Ki in the experiment listed under Homo sapiens [1] is above 101; in the experiment filed under Homo sapiens [2], below 0.04; in the experiment filed under Homo sapiens [3] it was 2.1; in the experiment listed under Homo sapiens [4] it was 8.8; in the experiment listed under Homo sapiens [5], below 0.09.

With `CCN(CC)CCC(=O)N(CCc1ccc(S(N)(=O)=O)cc1)Cc1ccccc1`, the Ki on Carbonic anhydrase 12 turned out to be 61.1 nM; at Carbonic anhydrase 2 it was 8.9 nM; at Carbonic anhydrase 1, 185 nM; at Carbonic anhydrase 4 it was 3930 nM. The Ratio Ki in the experiment listed under Homo sapiens [1] was found to be 64.3; in the experiment filed under Homo sapiens [2], 0.002; in the experiment listed under Homo sapiens [6], 0.1; in the experiment filed under Homo sapiens [3], 20.7; in the experiment listed under Homo sapiens [4], 3; in the experiment filed under Homo sapiens [5], 0.04.

`N#CCCN(CCc1ccccc1)CC(=O)N(CCc1ccc(S(N)(=O)=O)cc1)Cc1ccc(F)cc1`: the inhibitory constant (Ki) on Carbonic anhydrase 12 was 9.8 nM; on Carbonic anhydrase 2 it was 133 nM; at Carbonic anhydrase 1 it was 676 nM; at Carbonic anhydrase 4, 4130 nM. The Ratio Ki in the experiment listed under Homo sapiens [1] came to 422; in the experiment listed under Homo sapiens [2], 0.03; in the experiment listed under Homo sapiens [6], 13.6; in the experiment filed under Homo sapiens [3] it was 5.1; in the experiment listed under Homo sapiens [4] it was 69.8; in the experiment filed under Homo sapiens [5], 0.2.

As to `NS(=O)(=O)c1ccc(CCN(Cc2ccccc2)C(=O)CCN(Cc2ccccc2)Cc2ccccc2)cc1`, the inhibition constant Ki was 303 nM on Carbonic anhydrase 12, 559 nM on Carbonic anhydrase 2, 692 nM on Carbonic anhydrase 1 and 4640 nM at Carbonic anhydrase 4. In addition, the Ratio Ki in the experiment filed under Homo sapiens [1] amounted to 15.3; in the experiment listed under Homo sapiens [2], 0.1; in the experiment listed under Homo sapiens [6], 1.8; in the experiment listed under Homo sapiens [3], 1.2; in the experiment listed under Homo sapiens [4], 2.3; in the experiment filed under Homo sapiens [5] it was 0.2.

Consider `N#CCCN(CCc1ccccc1)CC(=O)N(CCc1ccc(S(N)(=O)=O)cc1)Cc1ccc([N+](=O)[O-])cc1`, for which the Ki on Carbonic anhydrase 12 came to 89.5 nM; at Carbonic anhydrase 2, 264 nM; at Carbonic anhydrase 1, 408 nM; on Carbonic anhydrase 4, 2420 nM. The Ratio Ki in the experiment listed under Homo sapiens [1] is 27.1; in the experiment filed under Homo sapiens [2], 0.1; in the experiment listed under Homo sapiens [6], 3; in the experiment filed under Homo sapiens [3], 1.5; in the experiment listed under Homo sapiens [4] it was 4.6; in the experiment listed under Homo sapiens [5], 0.2.

For the compound `N#CCCNCCc1ccc(S(N)(=O)=O)cc1`, the inhibitory constant (Ki) on Carbonic anhydrase 12 turned out to be 113 nM; at Carbonic anhydrase 2 it was 154 nM; on Carbonic anhydrase 1, 105 nM; at Carbonic anhydrase 4, 5550 nM. Besides, the Ratio Ki in the experiment listed under Homo sapiens [1] was 49; in the experiment filed under Homo sapiens [2], 0.03; in the experiment listed under Homo sapiens [6] it was 1.4; in the experiment filed under Homo sapiens [3] it was 0.7; in the experiment filed under Homo sapiens [4], 0.9; in the experiment filed under Homo sapiens [5], 0.02.

Regarding `NS(=O)(=O)c1ccc(CCNCc2ccc(F)cc2)cc1`, the Ki came out at 60.1 nM at Carbonic anhydrase 12, 78.5 nM at Carbonic anhydrase 2, 113 nM on Carbonic anhydrase 1 and 1200 nM on Carbonic anhydrase 4. Moreover, the Ratio Ki in the experiment filed under Homo sapiens [1] was 19.9; in the experiment filed under Homo sapiens [2], 0.06; in the experiment listed under Homo sapiens [6] it was 1.3; in the experiment listed under Homo sapiens [3] it was 1.4; in the experiment listed under Homo sapiens [4], 1.9; in the experiment filed under Homo sapiens [5], 0.09.

As to `N#CCCN(CCc1ccccc1)CC(=O)N(CCc1ccc(S(N)(=O)=O)cc1)Cc1ccc2ccccc2c1`, the Ki at Carbonic anhydrase 12 worked out at 64.9 nM; on Carbonic anhydrase 2, 248 nM; on Carbonic anhydrase 1, 685 nM; at Carbonic anhydrase 4, 3810 nM. Also, the Ratio Ki was 58.8 in the experiment listed under Homo sapiens [1]; 3.8 in the experiment filed under Homo sapiens [6]; 2.8 in the experiment filed under Homo sapiens [3]; 10.5 in the experiment filed under Homo sapiens [4]; 0.2 in the experiment listed under Homo sapiens [5].

As to `NS(=O)(=O)c1ccc(CCNCc2ccccc2)cc1`, the results for the Ki at Carbonic anhydrase 12 and on Carbonic anhydrase 4 were 65.4 nM and 2850 nM, respectively.
